Read-outs that look alike come from different tables or passages of the source.
What was measured:
U251 cells = assay: MTT cell proliferation assay; format: cell-based; details: read-out: Anti-proliferative activity IC50, U251
MDM2 = MDM2 (Homo sapiens, UniProt Q00987); assay: TR-FRET; format: binding; details: read-out: Inhibition rate at 1.0 μmol/L, MDM2
U87MG cells = assay: MTT cell proliferation assay; format: cell-based; details: read-out: Anti-proliferative activity IC50, U87MG
T98G cells = assay: MTT cell proliferation assay; format: cell-based; details: read-out: Anti-proliferative activity IC50, T98G
MDM2 and CDK4 = assay: TR-FRET inhibition at concentrations below 1.0 μmol/L; format: biochemical; details: target per compound not stated
U251 xenografts = assay: U251 xenograft antitumor activity; format: in vivo; details: mice; oral; 30 mg/kg; 21 days
How it was run: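 SPF nude mice, 6–8 weeks old, with subcutaneous U251 xenografts; test compound or reference inhibitors given orally at 30 mg/kg, normal saline as vehicle control, analysed at 21 days. Tumor volume, tumor weight and body weight tracked; tumors immunostained for MDM2, P53, P21, pCDK4, pRB and Ki-67, plus TUNEL immunofluorescence, scored as percent positive cells; mean ± SD.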

[1] = 24-h incubation, MTT, mutated P53

MDM2, sequence (Q00987 whole entry): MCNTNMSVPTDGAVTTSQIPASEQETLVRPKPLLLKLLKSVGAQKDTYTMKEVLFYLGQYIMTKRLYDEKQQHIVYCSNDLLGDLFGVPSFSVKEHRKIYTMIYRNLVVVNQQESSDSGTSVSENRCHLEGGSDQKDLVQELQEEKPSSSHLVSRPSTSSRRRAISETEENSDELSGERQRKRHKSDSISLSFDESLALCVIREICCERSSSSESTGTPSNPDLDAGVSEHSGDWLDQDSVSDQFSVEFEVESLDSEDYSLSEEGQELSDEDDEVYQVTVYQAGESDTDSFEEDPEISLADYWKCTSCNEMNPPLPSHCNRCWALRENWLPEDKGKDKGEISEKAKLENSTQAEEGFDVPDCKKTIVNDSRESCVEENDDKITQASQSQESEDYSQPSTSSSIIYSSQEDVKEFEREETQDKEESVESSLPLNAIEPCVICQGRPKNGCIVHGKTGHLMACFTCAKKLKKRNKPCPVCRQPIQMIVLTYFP

| SMILES | IC50 (U251 cells; Homo sapiens, U-251, 24 h) | inhibition at 1 µM (MDM2) | IC50 (U87MG cells; Homo sapiens, U-87 MG, 24 h) | IC50 (U251 cells; [1]) | IC50 (U87MG cells; 24-h incubation, MTT, wild-type P53) | IC50 (T98G cells; Homo sapiens, T98G, 24 h) | inhibition at concentrations below 1.0 μmol/L (MDM2 and CDK4) | tumor growth (U251 xenografts) | IC50 (T98G cells; [1]) |
| --- | --- | --- | --- | --- | --- | --- | --- | --- | --- |
| CCOC(=O)[C@H]1Cc2c(cc([N+](=O)[O-])cc2[N+](=O)[O-])[C@H](O)[C@]12C(=O)Nc1ccc(C)cc12 [4j′, Ethyl (1′S,3S,3′S)-1′-hydroxy-5-methyl-5′,7′-dinitro-2-oxo-3′,4′-dihydro-1′H-spiro[indoline-3,2′-naphthalene]-3′-carboxylate] | > 50 µM | 49.2% | > 50 µM | – | – | > 50 µM | – | – | – |
| O=C(c1ccccc1)[C@H]1Cc2c(cc([N+](=O)[O-])cc2[N+](=O)[O-])[C@H](O)[C@]12C(=O)Nc1ccccc12 [4k′, (1′S,3S,3′S)-3′-Benzoyl-1′-hydroxy-5′,7′-dinitro-3′,4′-dihydro-1′H-spiro[indoline-3,2′-naphthalen]-2-one] | > 50 µM | 35.4% | > 50 µM | – | – | > 50 µM | – | – | – |
| O=C(c1ccccc1F)[C@H]1Cc2c(cc([N+](=O)[O-])cc2[N+](=O)[O-])[C@H](O)[C@]12C(=O)Nc1ccccc12 [4l′, (1′S,3S,3′S)-3′-(2-Fluorobenzoyl)-1′-hydroxy-5′,7′-dinitro-3′,4′-dihydro-1′H-spiro[indoline-3,2′-naphthalen]-2-one] | > 50 µM | 31.6% | > 50 µM | – | – | > 50 µM | – | – | – |
| O=C(c1ccc(F)cc1)[C@H]1Cc2c(cc([N+](=O)[O-])cc2[N+](=O)[O-])[C@H](O)[C@]12C(=O)Nc1ccccc12 [4m′, (1′S,3S,3′S)-3′-(4-Fluorobenzoyl)-1′-hydroxy-5′,7′-dinitro-3′,4′-dihydro-1′H-spiro[indoline-3,2′-naphthalen]-2-one] | > 50 µM | 36.2% | > 50 µM | – | – | > 50 µM | – | – | – |
| O=C(c1ccc(Cl)c(Cl)c1)[C@H]1Cc2c(cc([N+](=O)[O-])cc2[N+](=O)[O-])[C@H](O)[C@]12C(=O)Nc1ccccc12 [4n′, (1′S,3S,3′S)-3′-(3,4-Dichlorobenzoyl)-1′-hydroxy-5′,7′-dinitro-3′,4′-dihydro-1′H-spiro[indoline-3,2′-naphthalen]-2-one] | > 50 µM | 36.3% | > 50 µM | – | – | > 50 µM | – | – | – |
| O=C(c1ccc(Br)cc1)[C@H]1Cc2c(cc([N+](=O)[O-])cc2[N+](=O)[O-])[C@H](O)[C@]12C(=O)Nc1ccccc12 [4o′, (1′S,3S,3′S)-3′-(4-Bromobenzoyl)-1′-hydroxy-5′,7′-dinitro-3′,4′-dihydro-1′H-spiro[indoline-3,2′-naphthalen]-2-one] | > 50 µM | 29% | > 50 µM | – | – | > 50 µM | – | – | – |
| COc1ccc(C(=O)[C@H]2Cc3c(cc([N+](=O)[O-])cc3[N+](=O)[O-])[C@H](O)[C@]23C(=O)Nc2ccccc23)cc1 [4p′, (1′S,3S,3′S)-1′-Hydroxy-3′-(4-methoxybenzoyl)-5′,7′-dinitro-3′,4′-dihydro-1′H-spiro[indoline-3,2′-naphthalen]-2-one] | > 50 µM | 26.9% | > 50 µM | – | – | > 50 µM | – | – | – |
| COc1ccc(C2=N[C@@H](c3ccc(Cl)cc3)[C@@H](c3ccc(Cl)cc3)N2C(=O)N2CCNC(=O)C2)c(OC(C)C)c1 [Nutlin-3a, nutlin-3a, reference compound] | – | – | – | > 50 µM | 25.3 ± 2.5 µM | – | 40% to 20% | potently inhibited tumor growth | > 50 µM |
| CC(=O)c1c(C)c2cnc(Nc3ccc(N4CCNCC4)cn3)nc2n(C2CCCC2)c1=O [Palbociclib, palbociclib, reference compound] | 18.9 ± 2.4 µM | – | 26.4 ± 3.8 µM | – | – | 29.5 ± 4.5 µM | – | potently inhibited tumor growth | – |

More lines, main results first:

| IC50 (U251 cells; Homo sapiens, U-251, 24 h) | inhibition at 1 µM (MDM2) | IC50 (U87MG cells; Homo sapiens, U-87 MG, 24 h) | IC50 (U251 cells; [1]) | IC50 (U87MG cells; 24-h incubation, MTT, wild-type P53) | SMILES | IC50 (T98G cells; Homo sapiens, T98G, 24 h) | inhibition at concentrations below 1.0 μmol/L (MDM2 and CDK4) | tumor growth (U251 xenografts) | IC50 (T98G cells; [1]) |
| --- | --- | --- | --- | --- | --- | --- | --- | --- | --- |
| 53.8 ± 9 µM | 46.4 ± 4.9% | 38.7 ± 6.5 µM | – | – | O=C(c1ccccc1)[C@H]1Cc2c(cc([N+](=O)[O-])cc2[N+](=O)[O-])[C@@H](O)[C@@]12C(=O)Nc1ccccc12 [4k, (1′R,3R,3′S)-3′-Benzoyl-1′-hydroxy-5′,7′-dinitro-3′,4′-dihydro-1′H-spiro[indoline-3,2′-naphthalen]-2-one] | 43.7 ± 6.6 µM | – | – | – |
| 38.7 ± 6.1 µM | 47.2 ± 5.71% | 32.5 ± 4.7 µM | – | – | O=C(c1ccccc1F)[C@H]1Cc2c(cc([N+](=O)[O-])cc2[N+](=O)[O-])[C@@H](O)[C@@]12C(=O)Nc1ccccc12 [4l, (1′R,3R,3′S)-3′-(2-Fluorobenzoyl)-1′-hydroxy-5′,7′-dinitro-3′,4′-dihydro-1′H-spiro[indoline-3,2′-naphthalen]-2-one] | 43.6 ± 4.8 µM | – | – | – |
| 39.5 ± 3.8 µM | 44.6 ± 3.7% | 47.2 ± 3.8 µM | – | – | O=C(c1ccc(F)cc1)[C@H]1Cc2c(cc([N+](=O)[O-])cc2[N+](=O)[O-])[C@@H](O)[C@@]12C(=O)Nc1ccccc12 [4m, (1′R,3R,3′S)-3′-(4-Fluorobenzoyl)-1′-hydroxy-5′,7′-dinitro-3′,4′-dihydro-1′H-spiro[indoline-3,2′-naphthalen]-2-one] | 37.1 ± 3.2 µM | – | – | – |
| 25.9 ± 3.5 µM | 38.4 ± 2.7% | 34.9 ± 2.62 µM | – | – | O=C(c1ccc(Cl)c(Cl)c1)[C@H]1Cc2c(cc([N+](=O)[O-])cc2[N+](=O)[O-])[C@@H](O)[C@@]12C(=O)Nc1ccccc12 [4n, (1′R,3R,3′S)-3′-(3,4-Dichlorobenzoyl)-1′-hydroxy-5′,7′-dinitro-3′,4′-dihydro-1′H-spiro[indoline-3,2′-naphthalen]-2-one] | 32.5 ± 2.9 µM | – | – | – |
| 44.2 ± 4.6 µM | 47.1 ± 5.8% | 41.6 ± 4.3 µM | – | – | O=C(c1ccc(Br)cc1)[C@H]1Cc2c(cc([N+](=O)[O-])cc2[N+](=O)[O-])[C@@H](O)[C@@]12C(=O)Nc1ccccc12 [4o, (1′R,3R,3′S)-3′-(4-Bromobenzoyl)-1′-hydroxy-5′,7′-dinitro-3′,4′-dihydro-1′H-spiro[indoline-3,2′-naphthalen]-2-one] | 45.7 ± 6.7 µM | – | – | – |
| 43.2 ± 5.9 µM | 35.7 ± 4.9% | 39.9 ± 4.2 µM | – | – | COc1ccc(C(=O)[C@H]2Cc3c(cc([N+](=O)[O-])cc3[N+](=O)[O-])[C@@H](O)[C@@]23C(=O)Nc2ccccc23)cc1 [4p, (1′R,3R,3′S)-1′-Hydroxy-3′-(4-methoxybenzoyl)-5′,7′-dinitro-3′,4′-dihydro-1′H-spiro[indoline-3,2′-naphthalen]-2-one] | 45.9 ± 8.1 µM | – | – | – |

Source: publication PMC7488488 (Acta Pharmaceutica Sinica. B, 2019)
